Data on 17 compounds can be found in ChEMBL document CHEMBL1909620, “The development of N-α-(2-carboxyl)benzoyl-N(5)-(2-fluoro-1-iminoethyl)-l-ornithine amide (o-F-amidine) and N-α-(2-carboxyl)benzoyl-N(5)-(2-chloro-1-iminoethyl)-l-ornithine amide (o-Cl-amidine) as second generation protein arginine deiminase (PAD) inhibitors” (J Med Chem, 2011).

By IC50 is commonly meant the concentration at which inhibition is half-maximal. Broadly, the EC50 is the concentration giving half of the maximal effect.

The subject of experiment [1] is TK6. In words: Induction of apoptosis in human TK6 cells assessed as viable cells at 50 ug/ml after 2 hrs by annexin V/propidium iodide staining method relative to control. Format: functional. To be noted: TK6, 2 h, read-out: Activity. The procedure, abridged: (§1)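 TK6 human lymphoblastoid cells kept in exponential suspension culture in RPMI 1640 with 10% heat-inactivated calf serum, penicillin/streptomycin and 2 mmol/L L-glutamine at 37 °C, 5% CO2. Serum was cut to 1% 12 h before dosing at 50 μg/ml for the stated times. Cells were stained with Annexin V/propidium iodide and analysed as quadrant scatterplots.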

Experiment [2] deals with TK6. In words: Induction of apoptosis in human TK6 cells assessed as necrotic cells at 50 ug/ml after 8 hrs by annexin V/propidium iodide staining method relative to control relative to control. Format: functional. The procedure, abridged:
as §1

Experiment [3] relates to TK6. Kind of experiment: Induction of apoptosis in human TK6 cells assessed as necrotic cells at 50 ug/ml after 2 hrs by annexin V/propidium iodide staining method relative to control. Format: functional. Summed up:
as §1

The subject of experiment [4] is TK6. Kind of experiment: Induction of apoptosis in human TK6 cells assessed as viable cells at 50 ug/ml after 8 hrs by annexin V/propidium iodide staining method relative to control. Format: functional. To be noted: TK6, 8 h, read-out: Activity. The procedure, abridged: as §1
For experiment [5], the system named is TK6. In words: Induction of apoptosis in human TK6 cells assessed as late apoptotic cells at 50 ug/ml after 4 hrs by annexin V/propidium iodide staining method relative to control. Format: functional. Summed up:
as §1

The subject of experiment [6] is TK6. Kind of experiment: Induction of apoptosis in human TK6 cells assessed as late apoptotic cells at 50 ug/ml after 2 hrs by annexin V/propidium iodide staining method relative to control. Format: functional. Summed up: as §1
In experiment [7] the test system is TK6. Kind of experiment: Induction of apoptosis in human TK6 cells assessed as early apoptotic cells at 50 ug/ml after 2 hrs by annexin V/propidium iodide staining method relative to control. Format: functional. The procedure, abridged: as §1
Experiment [8] concerns TK6. Kind of experiment: Induction of apoptosis in human TK6 cells assessed as early apoptotic cells at 50 ug/ml after 8 hrs by annexin V/propidium iodide staining method relative to control. Format: functional. The procedure, abridged:
as §1

Experiment [9] relates to TK6. In words: Induction of apoptosis in human TK6 cells assessed as viable cells at 50 ug/ml after 4 hrs by annexin V/propidium iodide staining method relative to control. To be noted: TK6, 4 h, read-out: Activity. Format: functional. The procedure, abridged:
as §1

Experiment [10] relates to TK6. Kind of experiment: Induction of apoptosis in human TK6 cells assessed as early apoptotic cells at 50 ug/ml after 4 hrs by annexin V/propidium iodide staining method relative to control. Format: functional.
For experiment [11], the system named is TK6. Kind of experiment: Induction of apoptosis in human TK6 cells assessed as necrotic cells at 50 ug/ml after 4 hrs by annexin V/propidium iodide staining method relative to control. Format: functional. Summed up: as §1
Experiment [12] deals with TK6. In words: Induction of apoptosis in human TK6 cells assessed as late apoptotic cells at 50 ug/ml after 8 hrs by annexin V/propidium iodide staining method relative to control. Format: functional. The procedure, abridged: as §1
The test system of experiment [13] is TK6. Kind of experiment: Induction of apoptosis in human TK6 cells assessed as induction of PARP cleavage at 50 ug/ml measured up to 8 hrs by Western blotting. Format: functional, cell-based. The procedure, abridged:
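TK6 cells were moved to 1% heat-inactivated calf serum RPMI 1640 12 h beforehand, then exposed to 50 μg/ml for time courses. PARP cleavage was detected by western blot with anti-PARP antibody, using GAPDH as loading control.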

Experiment [14] concerns the target Protein-arginine deiminase type-2 (Homo sapiens, UniProt Q9Y2J8). Kind of experiment: Irreversible inhibition of PAD2 assessed as hydrolysis of benzoyl-L-arginine ethyl ester preincubated for 15 mins measured after 15 mins by fluorometric analysis.
In experiment [15] the test system is HL-60. In words: Induction of human HL60 cell differentiation assessed as increase in PAD4 expression level at 1 to 10 uM by Western blotting. Format: functional, cell-based. To be noted: TDE = time-dependent effect. Background: In western blotting, separated proteins are transferred to a membrane and probed.
The subject of experiment [16] is HL-60. In words: Induction of human HL60 cell differentiation assessed as increase in PAD4 expression level at 1 uM after 12 hrs by Western blotting. Format: functional, cell-based.
The test system of experiment [17] is HL-60. In words: Induction of human HL60 cell differentiation assessed as increase in PAD4 expression level at 1 uM after 24 hrs by Western blotting. Format: functional, cell-based.
Experiment [18] has as its system HL-60. In words: Induction of human HL60 cell differentiation assessed as increase in PAD4 expression level at 10 uM after 6 hrs by Western blotting. Format: functional, cell-based.
Experiment [19] has as its system HL-60. In words: Induction of human HL60 cell differentiation assessed as increase in PAD4 expression level after 24 hrs by Western blotting. Format: functional, cell-based.
Experiment [20] has as its system HL-60. Kind of experiment: Potentiation of doxorubicin-induced cytotoxicity against human HL60 cells assessed as reduction in cell viability at 0.1 to 1 uM after 24 hrs by MTT assay relative to control. Format: functional. Summed up: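 HL60 cells (RPMI 1640, 10% FBS, 37 °C, 5% CO2) were exposed for 24 h to doxorubicin alone or together with inhibitor at fixed levels. Viability was read by MTT assay as percent of control absorbance, run in triplicate. Doxorubicin EC50 came from dose-response fits. Interaction was scored by the additive model: observed/expected ratio <0.8 synergistic, 0.8–1.2 additive.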

Experiment [21] concerns HL-60. In words: Cytotoxicity against human HL60 cells assessed as reduction in cell viability after 24 hrs by MTT assay relative to control. Format: functional, cell-based. To be noted: HL-60, 24 h. Summed up: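 HL60 cells grown in RPMI 1640 with 10% FBS and 1% penicillin-streptomycin at 37 °C, 5% CO2, used at 1 × 10^6 cells/mL. Compounds were added at 100 nM to 100 μM final and incubated 24 h. Viability was read by MTT-type assay as percent of control absorbance, with 1% Triton X-100 as the 100% kill control. Triplicates; EC50 from dose-response fit where possible.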
Background: Tetrazolium dyes change colour on reduction, which living cells bring about.

Experiment [22] deals with Protein-arginine deiminase type-4 (Homo sapiens, UniProt Q9UM07). In words: Irreversible inhibition of PAD4 assessed as hydrolysis of benzoyl-L-arginine ethyl ester preincubated for 15 mins measured after 15 mins by fluorometric analysis.
Protein-arginine deiminase type-4, sequence (Q9UM07 whole entry): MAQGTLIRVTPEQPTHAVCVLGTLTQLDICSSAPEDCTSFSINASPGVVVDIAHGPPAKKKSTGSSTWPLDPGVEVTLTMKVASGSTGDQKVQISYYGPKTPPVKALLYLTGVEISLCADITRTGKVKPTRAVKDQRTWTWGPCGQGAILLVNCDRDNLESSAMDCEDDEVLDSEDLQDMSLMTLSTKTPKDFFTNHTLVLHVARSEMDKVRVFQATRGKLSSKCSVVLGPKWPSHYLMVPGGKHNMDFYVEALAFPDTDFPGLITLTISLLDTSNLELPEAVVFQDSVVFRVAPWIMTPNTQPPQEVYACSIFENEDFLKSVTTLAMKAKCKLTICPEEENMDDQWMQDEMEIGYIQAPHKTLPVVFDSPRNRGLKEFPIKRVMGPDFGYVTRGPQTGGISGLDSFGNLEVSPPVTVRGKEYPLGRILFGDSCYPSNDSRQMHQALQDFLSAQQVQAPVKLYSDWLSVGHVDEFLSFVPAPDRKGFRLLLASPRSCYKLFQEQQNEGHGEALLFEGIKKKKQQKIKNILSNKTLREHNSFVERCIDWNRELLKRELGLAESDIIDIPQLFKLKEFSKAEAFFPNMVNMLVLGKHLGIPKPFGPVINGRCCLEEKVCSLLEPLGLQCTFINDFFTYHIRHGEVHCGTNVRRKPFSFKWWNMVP
For experiment [23], the target named is T1, Protein-arginine deiminase type-3 (Homo sapiens, UniProt Q9ULW8).
T1 sequence (Q9ULW8 whole entry): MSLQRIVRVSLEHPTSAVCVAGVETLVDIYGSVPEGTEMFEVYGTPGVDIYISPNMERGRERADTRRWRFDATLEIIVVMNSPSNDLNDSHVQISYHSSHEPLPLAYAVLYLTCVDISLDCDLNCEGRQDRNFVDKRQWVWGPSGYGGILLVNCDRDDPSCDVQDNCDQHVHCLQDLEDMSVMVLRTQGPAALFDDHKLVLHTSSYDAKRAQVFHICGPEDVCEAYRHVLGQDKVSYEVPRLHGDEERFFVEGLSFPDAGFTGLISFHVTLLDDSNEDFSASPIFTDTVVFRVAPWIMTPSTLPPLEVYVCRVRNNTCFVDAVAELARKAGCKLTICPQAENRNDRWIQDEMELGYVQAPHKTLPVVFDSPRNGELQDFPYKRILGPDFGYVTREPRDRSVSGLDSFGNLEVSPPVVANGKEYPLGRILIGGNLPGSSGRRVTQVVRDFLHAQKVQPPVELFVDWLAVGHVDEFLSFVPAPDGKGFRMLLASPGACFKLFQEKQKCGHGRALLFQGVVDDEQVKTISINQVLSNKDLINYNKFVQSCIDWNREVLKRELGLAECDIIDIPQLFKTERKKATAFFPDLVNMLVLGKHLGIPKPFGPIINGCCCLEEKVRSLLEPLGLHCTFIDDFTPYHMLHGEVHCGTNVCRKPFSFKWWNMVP
Kind of experiment: Irreversible inhibition of PAD3 assessed as hydrolysis of benzoyl-L-arginine ethyl ester preincubated for 15 mins measured after 15 mins by fluorometric analysis.

The target of experiment [24] is T2, Protein-arginine deiminase type-1 (Homo sapiens, UniProt Q9ULC6).
T2 sequence (Q9ULC6 whole entry): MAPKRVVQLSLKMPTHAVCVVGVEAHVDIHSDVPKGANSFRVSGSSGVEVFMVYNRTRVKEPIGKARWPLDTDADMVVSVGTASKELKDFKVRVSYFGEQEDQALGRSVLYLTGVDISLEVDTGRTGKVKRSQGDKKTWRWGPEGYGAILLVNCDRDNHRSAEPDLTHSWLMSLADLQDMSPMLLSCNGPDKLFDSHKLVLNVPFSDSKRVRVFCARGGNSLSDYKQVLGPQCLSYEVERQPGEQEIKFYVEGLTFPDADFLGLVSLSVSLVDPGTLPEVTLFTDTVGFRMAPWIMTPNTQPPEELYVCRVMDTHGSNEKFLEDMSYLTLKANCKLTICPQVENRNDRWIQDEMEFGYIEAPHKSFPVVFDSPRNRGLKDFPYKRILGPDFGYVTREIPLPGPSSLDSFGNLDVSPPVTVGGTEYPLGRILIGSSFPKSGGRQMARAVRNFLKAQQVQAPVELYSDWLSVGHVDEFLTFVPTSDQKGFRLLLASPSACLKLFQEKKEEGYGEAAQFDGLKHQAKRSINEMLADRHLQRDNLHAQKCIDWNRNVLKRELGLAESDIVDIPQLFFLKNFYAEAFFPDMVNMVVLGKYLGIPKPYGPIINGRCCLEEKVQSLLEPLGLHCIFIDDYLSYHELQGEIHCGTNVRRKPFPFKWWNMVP
In words: Irreversible inhibition of PAD1 assessed as hydrolysis of benzoyl-L-arginine ethyl ester preincubated for 15 mins measured after 15 mins by fluorometric analysis.

Each structure is given as a SMILES string. Active and inactive are the calls of the source. The rule behind the calls is not given here.

Protein-arginine deiminase type-2, sequence (Q9Y2J8 whole entry): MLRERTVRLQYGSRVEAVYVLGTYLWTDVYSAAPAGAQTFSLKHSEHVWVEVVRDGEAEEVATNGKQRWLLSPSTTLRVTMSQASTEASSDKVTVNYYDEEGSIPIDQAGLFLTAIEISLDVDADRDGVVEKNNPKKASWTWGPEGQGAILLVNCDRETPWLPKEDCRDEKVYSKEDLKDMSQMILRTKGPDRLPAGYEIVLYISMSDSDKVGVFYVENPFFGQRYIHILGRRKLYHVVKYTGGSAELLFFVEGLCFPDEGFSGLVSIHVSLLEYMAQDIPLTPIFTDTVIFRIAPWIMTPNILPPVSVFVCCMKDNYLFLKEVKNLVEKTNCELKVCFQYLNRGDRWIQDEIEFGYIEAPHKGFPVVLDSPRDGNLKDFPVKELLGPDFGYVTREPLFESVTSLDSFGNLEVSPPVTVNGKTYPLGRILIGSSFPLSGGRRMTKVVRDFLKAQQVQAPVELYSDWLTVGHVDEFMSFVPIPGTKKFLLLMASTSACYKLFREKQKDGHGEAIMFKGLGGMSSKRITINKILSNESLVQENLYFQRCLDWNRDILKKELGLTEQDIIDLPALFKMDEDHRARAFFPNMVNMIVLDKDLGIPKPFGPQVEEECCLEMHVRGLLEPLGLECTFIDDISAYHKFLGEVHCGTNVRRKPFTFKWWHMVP

In the case of `N=C(CCl)NCCC[C@H](NC(=O)c1ccccc1)C(N)=O.O=C(O)C(F)(F)F`, the figures for the viability at 50 µg/mL in experiment [1], in experiment [4] and in experiment [9] were 85.6%, 46.2% and 78.8%, respectively. Also, the Activity in experiment [2] stood at 0.8%; in experiment [3], 0.1%; in experiment [5], 8.9%; in experiment [6], 6.8%; in [7], 7.5%; in experiment [8], 20.4%. For the same compound, the Activity in [10] is listed as 11.9%; in experiment [11], 0.4%; in experiment [12], 32.6%. In experiment [13], the result was Active.
Take `N=C(CF)NCCC[C@H](NC(=O)c1ccccc1C(=O)O)C(N)=O.O=C(O)C(F)(F)F`: the figures for the viability at 50 µg/mL in [1], in experiment [4] and in experiment [9] were 88%, 60.1% and 74.9%, respectively. Besides, the Activity in experiment [2] was 0.3%; in experiment [3], 0.3%; in [15], “tde”; in experiment [5], 4.8%; in experiment [6] it was 3.3%; in [7] it was 8.3%. In addition, the Activity in [8] was 27.7%; in experiment [11], 0.3%; in experiment [19], “Dose-dependent effect”; in experiment [12] it was 11.9%. For the same compound, the IC50 in [14] is not below 50 µM. Further, the result in experiment [16], in experiment [17], in [18] and in experiment [13] was Active.
On to `N=C(CCl)NCCC[C@H](NC(=O)c1ccccc1C(=O)O)C(N)=O`, for which the Activity entry was “tde” in experiment [15] and “Dose-dependent effect” in experiment [19]. The outcome in experiment [16], in experiment [17] and in [18] was Active.
`COc1cccc2c1C(=O)c1c(O)c3c(c(O)c1C2=O)C[C@@](O)(C(=O)CO)C[C@@H]3O[C@H]1C[C@H](N)[C@H](O)[C@H](C)O1` [DOXORUBICIN]: in [20], the “fold change (FC)” value came to 6. The EC50 in [21] is 2.5 µM.
In the case of `CCCNC(=N)CF`, the IC50 in [22] was more than 1000 µM.
On the same count and under the same terms, under `N=C(CF)NCCC[C@H](NC(=O)c1c[nH]cn1)C(N)=O` stands 230 µM; under `N=C(N)CF`, more than 10000 µM.
Regarding `N=C(CF)NCCC[C@H](NC(=O)c1ccccc1)C(N)=O`, the IC50 in [23] amounted to 367 µM; in experiment [24], 29 µM. The Ki in experiment [23] was determined as 293 µM; in [24] it was 110 µM.
As for `N=C(CF)NCCCCNS(=O)(=O)c1ccccc1`, the 50% inhibitory concentration (IC50) in experiment [22] is more than 1000 µM.
Regarding `N=C(CF)NCCC[C@H](NS(=O)(=O)c1ccccc1)C(N)=O`, in [22], the IC50 was found to be 500 µM.
For `N=C(CF)NCc1ccc(C[C@H](NC(=O)c2ccccc2)C(N)=O)cc1`, the IC50 in experiment [22] is more than 1000 µM.
The same measure, in the same setting: in the case of `N=C(CF)Nc1ccc(C[C@H](NC(=O)c2ccccc2)C(N)=O)cc1` it was 310 µM.
Same read-out and setting: in the case of `N=C(CF)NCc1ccccc1` it was more than 1000 µM; in that of `N=C(CF)NCCCCNC(=O)c1ccccc1`, more than 1000 µM.
As for `N=C(CF)Nc1cccc(C[C@H](NC(=O)c2ccccc2)C(N)=O)c1`, in experiment [22], the IC50 worked out at 310 µM.
For `N=C(CF)Nc1cccc([C@H](NC(=O)c2ccccc2)C(N)=O)c1`, in experiment [22], the IC50 came out at 2100 µM.
In the case of `N=C(CF)Nc1ccccc1`, the IC50 in experiment [22] was more than 500 µM.
